STAT3 activator: activators of IL-6 induced STAT3 signaling | U3A cells, IL-6 STAT3-luciferase reporter, luminescence; 100% = signal with IL-6 EC80 alone | activation (% of control), % at 5.6 µM | 0.91% of 190,000 active;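 active means activation above the screen-wide mean of compound activation plus 3 SD, cut at about 130% in these data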;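 further: 0% = background luminescence of wells with medium and substrate only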
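Material: human STAT1-deficient U3A cells with stable STAT3-luciferase reporter / Probe or stimulus: IL-6 stimulus at 33 ng/mL final / Schedule: 1 h compound pre-exposure, 6 h IL-6 stimulation, 37 °C / Technique: luminescence / Read-out basis: percent of IL-6-only median luminescence / Control set: IL-6-only high control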
FXIa inh: blocks human coagulation factor XIa protease activity. P03951. purified FXIa, Boc-Glu-Ala-Arg-AMC fluorogenic substrate. inhibition, % at 5 µM. 0.14% of 220,000 active;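 active means inhibition of at least 40%; inactive means inhibition below 40%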;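 further: fluorescence of freed AMC excited at 355 nm; 0% = enzyme without compound and 100% = no enzyme blank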
Target sequence (P03951 19-387 limits assumed): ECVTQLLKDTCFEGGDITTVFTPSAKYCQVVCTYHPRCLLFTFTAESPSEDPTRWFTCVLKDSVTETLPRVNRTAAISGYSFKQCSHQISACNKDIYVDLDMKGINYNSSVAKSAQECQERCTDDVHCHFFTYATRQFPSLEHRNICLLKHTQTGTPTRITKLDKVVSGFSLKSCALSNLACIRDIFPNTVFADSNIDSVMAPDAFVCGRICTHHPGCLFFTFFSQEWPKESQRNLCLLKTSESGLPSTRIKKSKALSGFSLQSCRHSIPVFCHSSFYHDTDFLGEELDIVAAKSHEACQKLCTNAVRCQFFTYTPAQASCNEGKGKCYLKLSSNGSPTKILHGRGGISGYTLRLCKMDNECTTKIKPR
Target sequence (P03951 388-625 limits assumed): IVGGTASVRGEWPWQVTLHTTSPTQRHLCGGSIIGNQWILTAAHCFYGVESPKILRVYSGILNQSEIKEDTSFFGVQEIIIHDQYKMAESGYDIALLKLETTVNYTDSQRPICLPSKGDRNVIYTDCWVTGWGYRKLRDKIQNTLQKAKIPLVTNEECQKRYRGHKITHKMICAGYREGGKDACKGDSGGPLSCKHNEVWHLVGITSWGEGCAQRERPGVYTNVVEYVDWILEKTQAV
Thrombin inh: thrombin (human) inhibition. P00734. alpha-thrombin, Boc-VPR-AMC fluorogenic substrate cleavage. inhibition, % at 5 µM. 0.26% of 220,000 active. AID 1046;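 active means inhibition at or above 40%; inactive means inhibition below 40%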;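 further: 0% = enzyme with no compound and 100% = wells without enzyme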
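Material: human alpha-thrombin protein. Incubation: reaction at ambient temperature. Technique: fluorescence of released AMC, ex 355 nm, em 460 nm. Control set: no-compound enzyme wells and no-enzyme blanks. Also added: Boc-VPR-AMC substrate, 15 µM final. Buffer or medium: pH 7.5 Tris (50 mM) with NaCl 150 mM, Tween 20 0.05%.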
AHR activator: human AHR activation. AHR-responsive luciferase reporter cells, luminescence. activation, % at 5 µM. 2.5% of 320,000 active; in the data active means activation above about 47%;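 further: 0% = vehicle wells and 100% = reference agonist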
FXIIa inh: factor XIIa (human) inhibition; purified FXIIa, Boc-QGR-AMC fluorogenic substrate, 2 h; inhibition, % at 5 µM; 0.3% of 220,000 active; P00748; AID 800; in the data active means inhibition above about 40%;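 further: 0% = enzyme with no compound and 100% = blank without enzyme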
hK5 inh: kallikrein 5 (human) inhibition; Q9Y337; recombinant hK5, fluorogenic AMC substrate cleavage; inhibition, % at 5 µM; 0.59% of 210,000 active;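 active means inhibition of 40% or more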;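 further: 0% = enzyme controls without compound and 100% = no-enzyme blanks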
AHR act confirm: confirmation of human aryl hydrocarbon receptor activators. human cells, AHR-responsive luciferase reporter, luminescence. 87% of 2,300 active. activation, % at 9 µM. shares compounds with AHR activator; in the data active means activation above about 49%;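 further: HepG2 hepatoma cells carrying a DRE-driven firefly luciferase reporter; 0% = vehicle wells and 100% = reference agonist wells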
PXR act counter: activates human PXR in AHR activator counter-screen; shares compounds with AHR activator; cell-based PXR reporter, luciferase luminescence; activation, % at 11.6 µM; 88% of 2,300 active; AID 434939; in the data active means activation above about 11%;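 further: human hepatoma DPX-2 cells expressing full-length human PXR; 0% = DMSO and 100% = reference agonist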
Numbers without * were called inactive. Compounds with a hit are over-represented: about 3.5% of the library has one in this group of screens.

`OCCc1c[nH]c2ccccc12` gave AHR activator -0.6.
Screening COc1ccc2[nH]c3c(N4CC(C)OC(C)C4)ncnc3c2c1 (stereo unspecified) returned STAT3 activator 96.5, FXIa inh 6.4, Thrombin inh 3.5, AHR activator 126.1*, FXIIa inh 1.9, hK5 inh 5.0, AHR act confirm 94.0* and PXR act counter 21.9*.
`CC1(C)C[C@H]2C3=CCC4[C@@]5(C)CC[C@H](O)[C@](C)(CO)C5CC[C@@]4(C)[C@]3(C)C[C@H]3O[C@@H]1[C@H](O)[C@]32CO` (stereo partly specified) gave AHR activator -0.1.
Cc1c(NC(=O)Nc2ccc(Cl)c(Cl)c2)c(=O)n(-c2ccccc2)n1C was read as STAT3 activator 102.5, FXIa inh -3.1, Thrombin inh -0.8, AHR activator -0.2, FXIIa inh 10.0 and hK5 inh -22.0.
For COc1ccc(/C=N/Nc2cc(OC)ncn2)cc1 the results were STAT3 activator 58.6, FXIa inh -7.2, Thrombin inh -11.2, AHR activator 1.4, FXIIa inh 1.1 and hK5 inh 9.8.
For C/C(=N\NC(=O)c1c[nH]c2ccccc12)c1ccc(C)s1 the results were AHR activator 91.7*, AHR act confirm 125.7* and PXR act counter 59.4*.
`Cc1nc2ccccn2c1C(=O)Nc1ccc(Cl)cc1` gave STAT3 activator 91.5, FXIa inh -2.0, Thrombin inh -3.3, AHR activator 91.4*, FXIIa inh 5.8, hK5 inh 2.2, AHR act confirm 152.4* and PXR act counter 15.7*.
Cn1c(-c2ccc(Cl)cc2)ccc(C#N)c1=O was read as STAT3 activator 104.8, FXIa inh -3.0, Thrombin inh -2.9, AHR activator 99.7*, FXIIa inh 6.7, hK5 inh -19.2, AHR act confirm 103.7* and PXR act counter 13.7*.
`Clc1ccc(-c2cc3ccccc3[nH]2)cc1` gave STAT3 activator 108.1, FXIa inh -2.8, Thrombin inh -2.4, AHR activator 91.2*, FXIIa inh 7.3, hK5 inh -4.9, AHR act confirm 42.6 and PXR act counter 7.9.
Screening CCn1c(SCC(=O)Nc2ccc3c(c2)OCO3)nc2ccccc21 returned STAT3 activator 90.3, FXIa inh 7.3, Thrombin inh 3.8, AHR activator 93.0*, FXIIa inh 15.5, hK5 inh -12.8, AHR act confirm 32.7 and PXR act counter 82.3*.
Screening Cc1ccc(O)c(NC(=O)c2cc([N+](=O)[O-])ccc2Cl)c1 returned STAT3 activator 126.3, FXIa inh -3.0, Thrombin inh -2.9, AHR activator 43.9, FXIIa inh 7.3 and hK5 inh 1.1.
`CSc1ccccc1Sc1cc(C(=O)O)c2ccccc2n1` gave STAT3 activator 120.6, FXIa inh 18.8, Thrombin inh -4.3, AHR activator 11.1, FXIIa inh 22.0 and hK5 inh 1.8.
O=C(CN1CCN(C(=O)c2c(F)cccc2F)CC1)Nc1ccccc1C(F)(F)F was read as AHR activator -0.3.
For CN1CCC(N(C)CC(C)(C)NS(=O)(=O)c2ccccc2)CC1 the results were FXIa inh -0.9, Thrombin inh -1.1, AHR activator -0.8, FXIIa inh 5.4 and hK5 inh -1.8.
Screening Cc1noc(C)c1COc1ccccc1C(=O)NNC(=O)c1ccccc1F returned AHR activator 91.8*, AHR act confirm 116.8* and PXR act counter 72.6*.
Screening Cc1nn2c(-c3ccc(F)cc3)ccnc2c1Br returned AHR activator 81.5*, AHR act confirm 108.8* and PXR act counter 25.3*.
For NC(=O)c1c(NC(=O)c2ccc(F)cc2)sc2c1CCC2 the results were AHR activator 173.7*, AHR act confirm 100.1* and PXR act counter 37.1*.
Screening Cc1ccsc1/C=N/NC(=O)c1c[nH]c2ccccc12 returned STAT3 activator 126.6, FXIa inh -2.9, Thrombin inh -4.7, AHR activator 101.5*, FXIIa inh -0.6, hK5 inh -6.8, AHR act confirm 142.1* and PXR act counter 41.6*.

Screens from PubChem BioAssay.
